In ChEMBL document CHEMBL1128256, “Synthesis, biological evaluation, and structure analysis of a series of new 1,5-anhydrohexitol nucleosides” (J Med Chem, 1995):
≈ marks a conversion by molar mass, not a printed value.

How the values were obtained:
E6SM [1] = assay: Tested for the minimum cytotoxic concentration required to cause a microscopically detectable alteration of normal cell morphology in human embryonic skin muscle (E6SM) fibroblast cell cultures; type: functional
Procedure, shortened: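 Cytotoxicity in human embryonic skin-muscle (E6SM) fibroblasts seeded in 96-well trays, scored microscopically as altered normal cell morphology. Tested up to 400 µg/mL.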

HEL [2] = assay: Tested for the cytotoxic concentration, required to reduce cell growth by 50% in human embryonic lung (HEL) cells; type: functional
Procedure, shortened: (§1)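 Virus plaque formation assay in human embryonic lung (HEL) cells seeded in 96-well trays. Targets were TK+ VZV (Oka, YS), TK- VZV (07/1, YS/R) and CMV (AD169, Davis). Value is the concentration that reduces plaque number by 50%. Cytotoxicity in HEL cells was taken as the concentration that reduces cell growth by 50%.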

E6SM [3] = assay: Tested for the minimum inhibitory concentration required to reduce vaccinia virus(VV) induced cytopathogenicity by 50%; type: functional; conditions: Homo sapiens
E6SM [4] = assay: Tested for the minimum inhibitory concentration required to reduce herpes simplex virus type 1 (TK/ TK+HSV-1) strain VMW-1837 induced cytopathogenicity by 50%; type: functional; conditions: Homo sapiens
Procedure, shortened: (§2)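 Inhibition of virus-induced cytopathogenicity in human embryonic skin-muscle (E6SM) fibroblasts seeded in 96-well trays. Viruses were HSV-1 (KOS, F, McIntyre), TK- HSV-1 B2006, TK-/TK+ HSV-1 clinical isolate VMW-1837 and HSV-2 (G, 196, Lyons). […] MCC is the lowest concentration giving microscopically detectable alteration of normal cell morphology; highest concentration tested was 400 µg/mL.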

HEL [5] = assay: Tested for the inhibitory concentration required to reduce thymidine kinase deficient Varicella-Zoster virus (TK-VZV) strain YS/R plaque formation by 50%; type: functional, cell-based; conditions: Homo sapiens; procedure, shortened: as §1
HEL [6] = assay: Tested for the inhibitory concentration required to reduce thymidine kinase deficient Varicella-Zoster virus (TK-VZV) strain 07/1 plaque formation by 50%; type: functional, cell-based; conditions: Homo sapiens; procedure, shortened: as §1
E6SM [7] = assay: Tested for the minimum inhibitory concentration required to reduce herpes simplex virus type 2 (HSV-2) strain G induced cytopathogenicity by 50%; type: functional; conditions: Homo sapiens; procedure, shortened: as §2
HEL [8] = assay: Tested for the inhibitory concentration required to reduce cytomegalovirus (CMV) strain AD-169 plaque formation by 50%; type: functional, cell-based; conditions: Homo sapiens; procedure, shortened: as §1
E6SM [9] = assay: Tested for the minimum inhibitory concentration required to reduce vesicular stomatitis virus(VSV) induced cytopathogenicity by 50%; type: functional; conditions: Homo sapiens
HEL [10] = assay: Tested for the inhibitory concentration required to reduce TK+ Varicella-Zoster virus (TK+VZV) strain OKA plaque formation by 50%; type: functional, cell-based; conditions: Homo sapiens; procedure, shortened: as §1
E6SM [11] = assay: Tested for the minimum inhibitory concentration required to reduce thymidine kinase deficient herpes simplex virus type 1 (TK-HSV-1) strain B2006 induced cytopathogenicity by 50%; type: functional; conditions: Homo sapiens; procedure, shortened: as §2
HEL [12] = assay: Tested for the inhibitory concentration required to reduce TK+ Varicella-Zoster virus (TK+VZV) strain YS plaque formation by 50%; type: functional, cell-based; conditions: Homo sapiens; procedure, shortened: as §1
HEL [13] = assay: Tested for the inhibitory concentration required to reduce cytomegalovirus (CMV) strain Davis plaque formation by 50%; type: functional, cell-based; conditions: Homo sapiens; procedure, shortened: as §1
E6SM [14] = assay: Tested for the minimum inhibitory concentration required to reduce herpes simplex virus type 1 (HSV-1) strain KOS induced cytopathogenicity by 50%; type: functional; conditions: Homo sapiens; procedure, shortened: as §2
E6SM [15] = assay: Tested for the minimum inhibitory concentration required to reduce herpes simplex virus type 1 (HSV-1) strain F induced cytopathogenicity by 50%.; type: functional; conditions: Homo sapiens; procedure, shortened: as §2
HEL [16] = assay: Tested for the inhibitory concentration required to reduce thymidine kinase deficient Varicella-Zoster virus (TK- VZV) strain YS/R plaque formation by 50%.; type: functional, cell-based; conditions: Homo sapiens
HEL [17] = assay: Tested for the inhibitory concentration required to reduce TK+ Varicella-Zoster virus (TK+ VZV) strain OKA plaque formation by 50%.; type: functional, cell-based; conditions: Homo sapiens
HEL [18] = assay: Tested for the inhibitory concentration required to reduce cytomegalovirus (CMV) strain Davis plaque formation by 50%.; type: functional, cell-based; conditions: Homo sapiens; procedure, shortened: as §1
E6SM [19] = assay: Tested for the minimum inhibitory concentration required to reduce herpes simplex virus type 2 (HSV-2) strain G induced cytopathogenicity by 50%.; type: functional; conditions: Homo sapiens; procedure, shortened: as §2
E6SM [20] = assay: Tested for the minimum cytotoxic concentration required to cause a microscopically detectable alteration of normal cell morphology in human embryonic skin muscle (E6SM) fibroblast cell cultures.; type: functional; procedure, shortened: as §2
E6SM [21] = assay: Tested for the minimum inhibitory concentration required to reduce herpes simplex virus type 1 (HSV-1) strain McIntyre induced cytopathogenicity by 50%.; type: functional; conditions: Homo sapiens; procedure, shortened: as §2
HEL [22] = assay: Tested for the inhibitory concentration required to reduce cytomegalovirus (CMV) strain AD-169 plaque formation by 50%.; type: functional, cell-based; conditions: Homo sapiens; procedure, shortened: as §1
E6SM [23] = assay: Tested for the minimum inhibitory concentration required to reduce herpes simplex virus type 2 (HSV-2) strain 196 induced cytopathogenicity by 50%.; type: functional; conditions: Homo sapiens
Mus musculus = species: Mus musculus; assay: Inhibition constant assumed to reflect the affinity for the transport site in mouse erythrocytes; type: functional
Procedure, shortened: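 Thymidine influx competition in erythrocytes from male B6D2F1 mice, 10% hematocrit in buffered saline, room temperature. [methyl-3H]thymidine at 0.1, 0.2, 0.5 and 1 mM, alone or with inhibitor at 0.053–1.05 mM. Influx stopped after 3 s with NBMPR. Pellets extracted in 5% perchloric acid and counted by scintillation. Zero-time trapping subtracted. Duplicate samples. Ki from Dixon plot.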

E6SM [24] = assay: Tested for the minimum inhibitory concentration required to reduce herpes simplex virus type 1 (TK- / TK+ HSV-1) strain VMW-1837 induced cytopathogenicity by 50%.; type: functional; conditions: Homo sapiens; procedure, shortened: as §2
E6SM [25] = assay: Tested for the minimum inhibitory concentration required to reduce thymidine kinase deficient herpes simplex virus type 1 (TK- HSV-1) strain B2006 induced cytopathogenicity by 50%.; type: functional; conditions: Homo sapiens; procedure, shortened: as §2
E6SM [26] = assay: Tested for the minimum inhibitory concentration required to reduce vaccinia virus(VV) induced cytopathogenicity by 50%.; type: functional; conditions: Homo sapiens
E6SM [27] = assay: Tested for the minimum inhibitory concentration required to reduce herpes simplex virus type 2 (HSV-2) strain Lyons induced cytopathogenicity by 50%.; type: functional; conditions: Homo sapiens; procedure, shortened: as §2
HEL [28] = assay: Tested for the inhibitory concentration required to reduce thymidine kinase deficient Varicella-Zoster virus (TK- VZV) strain 07/1 plaque formation by 50%.; type: functional, cell-based; conditions: Homo sapiens
E6SM [29] = assay: Tested for the minimum inhibitory concentration required to reduce herpes simplex virus type 1 (HSV-1) strain KOS induced cytopathogenicity by 50%.; type: functional; conditions: Homo sapiens; procedure, shortened: as §2
HEL [30] = assay: Tested for the cytotoxic concentration, required to reduce cell growth by 50% in human embryonic lung (HEL) cells.; type: functional; procedure, shortened: as §1
HEL [31] = assay: Tested for the inhibitory concentration required to reduce TK+ Varicella-Zoster virus (TK+ VZV) strain YS plaque formation by 50%; type: functional, cell-based; conditions: Homo sapiens
E6SM [32] = assay: Tested for the minimum inhibitory concentration required to reduce herpes simplex virus type 2 (HSV-2) strain Lyons induced cytopathogenicity by 50%; type: functional; conditions: Homo sapiens; procedure, shortened: as §2
E6SM [33] = assay: Tested for the minimum inhibitory concentration required to reduce herpes simplex virus type 1 (HSV-1) strain McIntyre induced cytopathogenicity by 50%; type: functional; conditions: Homo sapiens; procedure, shortened: as §2
E6SM [34] = assay: Tested for the minimum inhibitory concentration required to reduce thymidine kinase deficient herpes simplex virus type 1 (TK- HSV-1) strain B2006 induced cytopathogenicity by 50%; type: functional; conditions: Homo sapiens; procedure, shortened: as §2
HEL [35] = assay: Tested for the inhibitory concentration required to reduce TK+varicella-zoster virus (TK+ VZV) strain OKA plaque formation by 50%; type: functional, cell-based; conditions: Homo sapiens; procedure, shortened: as §1
E6SM [36] = assay: Tested for the minimum inhibitory concentration required to reduce herpes simplex virus type 2 (HSV-2) strain 196 induced cytopathogenicity by 50%; type: functional; conditions: Homo sapiens; procedure, shortened: as §2

Nc1ncc2ncn(C3COC(CO)C(O)C3)c2n1 (centres undefined)
MCC (E6SM [1]): > 400 µg/mL
CC50 (HEL [2]): 140 µg/mL (≈ 528 µM)
MIC (E6SM [3]): > 200 µg/mL
MIC (E6SM [4]): 70 µg/mL (≈ 264 µM)
IC50 (HEL [5]): 100 µg/mL (≈ 377 µM)
IC50 (HEL [6]): 90 µg/mL (≈ 339 µM)
MIC (E6SM [7]): 20 µg/mL (≈ 75.4 µM)
IC50 (HEL [8]): > 50 µg/mL
MIC (E6SM [9]): > 200 µg/mL
IC50 (HEL [10]): 60 µg/mL (≈ 226 µM)
MIC (E6SM [11]): 150 µg/mL (≈ 565 µM)
IC50 (HEL [12]): 80 µg/mL (≈ 302 µM)
IC50 (HEL [13]): > 50 µg/mL
MIC (E6SM [14]): 20 µg/mL (≈ 75.4 µM)

O=c1[nH]c(=O)n([C@H]2C[C@H](O)[C@@H](CO)O2)cc1/C=C/Br [BRIVUDINE]
MIC (E6SM [15]): 0.004 µg/mL (≈ 0.012 µM)
IC50 (HEL [16]): 30 µg/mL (≈ 90.1 µM)
IC50 (HEL [17]): 0.0007 µg/mL (≈ 0.0021 µM)
IC50 (HEL [18]): > 100 µg/mL
MIC (E6SM [19]): > 200 µg/mL
MCC (E6SM [20]): > 400 µg/mL
MIC (E6SM [9]): > 200 µg/mL
MIC (E6SM [21]): 0.2 µg/mL (≈ 0.6 µM)
IC50 (HEL [22]): > 100 µg/mL
MIC (E6SM [23]): 300 µg/mL (≈ 901 µM)
Ki (Mus musculus): 23 µM
MIC (E6SM [24]): 70 µg/mL (≈ 210 µM)
MIC (E6SM [25]): 40 µg/mL (≈ 120 µM)
MIC (E6SM [26]): 2 µg/mL (≈ 6 µM)
MIC (E6SM [27]): 70 µg/mL (≈ 210 µM)
IC50 (HEL [28]): 8 µg/mL (≈ 24 µM)
MIC (E6SM [29]): 0.004 µg/mL (≈ 0.012 µM)
CC50 (HEL [30]): > 50 µg/mL
IC50 (HEL [31]): 0.0015 µg/mL (≈ 0.0045 µM)

OCC1OCC(n2cnc3c(O)ncnc32)CC1O (centres undefined)
MCC (E6SM [1]): > 400 µg/mL
CC50 (HEL [2]): > 50 µg/mL
MIC (E6SM [4]): 300 µg/mL (≈ 1130 µM)
MIC (E6SM [15]): 300 µg/mL (≈ 1130 µM)
IC50 (HEL [5]): > 40 µg/mL
IC50 (HEL [6]): > 40 µg/mL
MIC (E6SM [32]): 300 µg/mL (≈ 1130 µM)
MIC (E6SM [7]): > 400 µg/mL
IC50 (HEL [8]): > 40 µg/mL
MIC (E6SM [33]): > 400 µg/mL
MIC (E6SM [34]): > 400 µg/mL
IC50 (HEL [12]): 25 µg/mL (≈ 93.9 µM)
IC50 (HEL [13]): > 40 µg/mL
IC50 (HEL [35]): > 40 µg/mL
MIC (E6SM [14]): > 400 µg/mL
MIC (E6SM [36]): 300 µg/mL (≈ 1130 µM)
